The test system of test [1] is HL-60. The experiment in a line: The ability to induce differentiation of HL-60 cells relative to that of retinoic acid. It is filed as functional, Homo sapiens. The procedure, abridged: (§1)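 HL-60 cells from suspension culture in RPMI1640 with 5% FCS and antibiotics, 37 °C, 5% CO2. Compounds were dissolved in ethanol at 0.2 mM (stock), with final ethanol below 0.5%, and added to cells seeded at about 8 × 10^4 cells/mL for 4 days. Retinoic acid was run concurrently. Value is the ED50 ratio of retinoic acid to compound, with ED50 taken from NBT-reduction data.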

Test [2] deals with HL-60. The experiment in a line: The ability to induce differentiation of human promyelocytic leukemia HL-60 cell line to mature granulocyte. It is filed as functional. Conditions: read-out: ED50 (the source's name). The procedure, abridged: (§2)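 HL-60 cells in RPMI1640 with 5% FCS, ethanol stocks at 0.2 mM, final ethanol <0.5%, seeded at ~8 × 10^4 cells/mL and exposed 4 days across 5 orders of concentration. Cells were then incubated 20 min at 37 °C with an equal volume of PBS containing 0.2% NBT and 200 ng/mL TPA. Formazan-positive cells were counted (≥200 cells). ED50 from NBT data; ≥3 repeats.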

Test [3] relates to HL-60. Nature of the test: The ability to induce differentiation of human promyelocytic leukemia HL-60 cell line to mature granulocyte was determined in a NBT reduction assay; IA= Inactive. It is filed as functional, cell-based. The procedure, abridged:
as §2

Test [4] relates to HL-60. The experiment in a line: Activity to differentiate HL-60 cells relative to that of retinoic acid. The format is functional, Homo sapiens. The procedure, abridged:
as §1

Test [5] deals with HL-60. Nature of the test: The ability to induce differentiation of human promyelocytic leukemia HL-60 cell line to mature granulocyte was determined in a NBT reduction assay; IA= Inactive at >10e-6. It is filed as functional, cell-based. The procedure, abridged: as §2
Test [6] concerns HL-60. The experiment in a line: The ability to induce differentiation of human promyelocytic leukemia HL-60 cell line to mature granulocyte was determined in a NBT reduction assay; NA means inactive. It is filed as functional, cell-based. The procedure, abridged: as §2
In test [7] the test system is HL-60. The experiment in a line: The ability to induce differentiation of human promyelocytic leukemia HL-60 cell line to mature granulocyte was determined in a NBT reduction assay; Maximum cellular response to compound is less than half of that of retinoic acid. It is filed as functional. Conditions: read-out: ED50 (the source's name). The procedure, abridged:
as §2

Active and inactive are the calls of the source. No cut-off for these calls is given here. Where only a bound is given, the exact number is not on record here.

In turn, `CC1(C)CCC(C)(C)c2cc(/C(=C/c3ccc(C(=O)O)cc3)C(F)(F)F)ccc21` returned a Relative activity with HL-60 [1] of 5.7. Besides, the EC50 in the test with HL-60 [2] was found to be 31 nM. Consider `C/C(=C\c1ccc(C(=O)O)cc1)c1ccc(C)c(C)c1`, for which the ED50 entry with HL-60 [3] is “inactive”. Regarding `CC1(C)CCOc2ccc(/N=N/c3ccc(C(=O)O)cc3)cc21`, the Relative activity in the test on HL-60 [1] stood at 3.5. Also, the EC50 with HL-60 [2] worked out at 130 nM. Regarding `O=C(O)c1ccc(/N=N/c2ccccc2)cc1`, the ED50 result with HL-60 [3] is “inactive”.

`CC(C)(C)c1cccc(/C=C/c2ccc(C(=O)O)cc2)c1` had a Relative activity in the test on HL-60 [1] of 13. In the case of `CC1(C)CCC(C)(C)c2cc(CCc3ccc(C(=O)O)cc3)ccc21`, in the test with HL-60 [1], the Relative activity is on record as 2.7. The EC50 with HL-60 [2] was determined as 130 nM. On to `CC(C)c1ccc(/N=N/c2ccc(C(=O)O)cc2)cc1`, for which, in the test with HL-60 [1], the Relative activity is less than 0.1. The EC50 in the test with HL-60 [2] was greater than 10000 nM. On to `CC(C)c1ccccc1/N=N/c1ccc(C(=O)O)cc1`, for which the ED50 entry in the test with HL-60 [3] is “inactive”. As to `C/C(=C\c1ccc(C(=O)O)cc1)c1ccc(C(C)C)c(C(C)C)c1`, the Relative activity with HL-60 [4] was 15. Moreover, the EC50 in the test with HL-60 [2] was found to be 13 nM. With `CCc1cccc(/N=N/c2ccc(C(=O)O)cc2)c1`, the ED50 entry in the test on HL-60 [5] was “inactive”. In addition, the Relative activity in the test with HL-60 [1] was less than 0.1.

With `O=C(O)c1ccc(/C=C/c2ccccc2)cc1`, the ED50 entry in the test with HL-60 [6] is “inactive”. `CC1(C)CCC(C)(C)c2cc(/N=[N+](\[O-])c3ccc(C(=O)O)cc3)ccc21` gave a Relative activity with HL-60 [1] of 1960. Moreover, the EC50 in the test on HL-60 [2] came to 0.25 nM. Regarding `CC(C)c1ccc(C(C)C)c(/N=N/c2ccc(C(=O)O)cc2)c1`, the ED50 entry in the test on HL-60 [3] was “inactive”. Same read-out and setting: in the case of `Cc1cccc(/N=N/c2ccc(C(=O)O)cc2)c1` it was “inactive”. `CC1(C)CCC(C)(C)c2cc3c(cc21)CC/C3=C\c1ccc(C(=O)O)cc1`: the Relative activity in the test with HL-60 [1] came out at 570. Moreover, the EC50 in the test on HL-60 [2] stood at 0.2 nM. For `C/C(=C\c1ccc(C(=O)O)cc1)c1ccc2c(c1)C(C)(C)CCC2(C)C`, in that order: 90 and 2.5 nM. In the test with HL-60 [1], `CC(C)(C)c1ccc(C2OC2c2ccc(C(=O)O)cc2)cc1` (stereo unspecified) yielded a Relative activity of less than 0.01. The EC50 in the test on HL-60 [2] is greater than 1000 nM. The compound `CC(C)(C)c1cccc(/N=N/c2ccc(C(=O)O)cc2)c1` gave a Relative activity in the test with HL-60 [1] of 0.36. The EC50 in the test with HL-60 [2] was 400 nM. As for `CCc1ccc(C2(C)OC2c2ccc(C(=O)O)cc2)cc1CC` (stereo unspecified), in the test with HL-60 [3], the ED50 result was “inactive”. Take `CC(C)(C)c1cccc(C2OC2c2ccc(C(=O)O)cc2)c1` (stereo unspecified): in the test with HL-60 [1], the Relative activity was less than 0.01. Moreover, the EC50 with HL-60 [2] is greater than 1000 nM. In the test with HL-60 [1], `CC1(C)CCC(C)(C)c2cc(C3OC3c3ccc(C(=O)O)cc3)ccc21` (stereo unspecified) showed a Relative activity of 22. In addition, the EC50 in the test with HL-60 [2] was determined as 4.3 nM. In the test with HL-60 [1], `CC(C)c1ccc(/N=N/c2ccc(C(=O)O)cc2)cc1C(C)C` displayed a Relative activity of 39. For the same compound, the EC50 with HL-60 [2] came out at 2.3 nM. For `CCc1ccc(/N=N/c2ccc(C(=O)O)cc2)cc1CC`, in that order: 0.53 and 220 nM. For the compound `C/C(=C\c1ccc(C(=O)O)cc1)c1ccc(C(C)(C)C)cc1`, the ED50 result with HL-60 [3] is “inactive”.

Compound `CCc1ccc(/C(C)=C/c2ccc(C(=O)O)cc2)cc1CC` gave a Relative activity in the test with HL-60 [1] of 2.2. For the same compound, the EC50 in the test on HL-60 [2] stood at 87 nM.

In the case of `O=C(O)c1ccc(/N=N/c2cccc(-c3ccccc3)c2)cc1`, the Relative activity in the test on HL-60 [1] is less than 0.1. Further, in the test with HL-60 [2], the EC50 is greater than 10000 nM. Regarding `CC1(C)CCC(C)(C)c2cc3oc(-c4ccc(C(=O)O)cc4)cc3cc21`, the Relative activity in the test on HL-60 [1] amounted to 120. In addition, the EC50 in the test on HL-60 [2] was 1.3 nM.

As for `CC1(C)CCC(C)(C)c2cc3c(cc21)C=C(c1ccc(C(=O)O)cc1)C3`, the EC50 in the test with HL-60 [7] was 6.6 nM.

For `CC1=C(/C=C/C(C)=C/C=C/C(C)=C/C(=O)O)C(C)(C)CCC1` [TRETINOIN], the Relative activity in the test with HL-60 [1] is given as 100. Also, the EC50 in the test with HL-60 [2] came out at 2.4 nM. The compound `CC1(C)CCSc2ccc(/N=N/c3ccc(C(=O)O)cc3)cc21` displayed a Relative activity in the test with HL-60 [1] of 2.1. Also, the EC50 in the test with HL-60 [2] was found to be 210 nM. For `CC(C)c1ccc(/N=N/c2ccc(C(=O)O)cc2)c(C(C)C)c1`, in that order: less than 0.1 and greater than 10000 nM. For `CC1(C)CCC(C)(C)c2cc(C3(C)OC3c3ccc(C(=O)O)cc3)ccc21` (stereo unspecified), in that order: 0.65 and 130 nM.

As for `CC1(C)CCC(C)(C)c2cc(C(=O)C(=O)c3ccc(C(=O)O)cc3)ccc21`, the Relative activity in the test on HL-60 [1] is recorded as 3.9. Also, the EC50 in the test on HL-60 [2] amounted to 140 nM.

`CC(C)c1cc(/N=N/c2ccc(C(=O)O)cc2)cc(C(C)C)c1`: the Relative activity in the test with HL-60 [1] turned out to be 0.22. In addition, the EC50 in the test with HL-60 [2] stood at 410 nM. For `CC(C)c1cccc(/N=N/c2ccc(C(=O)O)cc2)c1`, in that order: 0.29 and 380 nM. For `CC1(C)CCC(C)(C)c2cc(/C=C/c3ccc(C(=O)O)cc3)ccc21`, in that order: 260 and 0.5 nM. `O=C(O)c1ccc(/N=N/c2cccc(C3CCCCC3)c2)cc1` had a Relative activity with HL-60 [1] of 0.68. Further, the EC50 in the test with HL-60 [2] turned out to be 130 nM. Regarding `CC1(C)CCC(C)(C)c2cc(/N=N/c3ccc(C(=O)O)cc3)ccc21`, the Relative activity in the test on HL-60 [1] is listed as 130. Take `CC(C)(C)c1ccc(/C=C/c2ccc(C(=O)O)cc2)cc1`: in the test on HL-60 [3], the ED50 result is “inactive”.
